Assay outcomes as filed in PubChem BioAssay.
PLC-gamma1 inh = blocks human PLC-gamma1 enzyme activity; purified PLC-gamma1, fluorogenic substrate, fluorescence; 370,000 compounds, 0.84% hits; inhibition, % at 12.2 µM; AID 720700; P19174; in the data active = inhibition above about 9.5%
ARFGAP1 inhibitor = rat ARFGAP1 inhibition; Q62848; Arfgap1-stimulated ARF1 GTP hydrolysis, GDP FP detection; inhibition, % at 16.5 µM; 360,000 compounds, 0.26% hits; AID 651572;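 active = inhibition above a per-plate limit, mean inhibition of low control wells plus 3 SD, cut at about 25% in these data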;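 note: 0% = DMSO wells with enzyme and 100% = wells lacking Arfgap1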
Target sequence (Q62848 1-136 limits assumed): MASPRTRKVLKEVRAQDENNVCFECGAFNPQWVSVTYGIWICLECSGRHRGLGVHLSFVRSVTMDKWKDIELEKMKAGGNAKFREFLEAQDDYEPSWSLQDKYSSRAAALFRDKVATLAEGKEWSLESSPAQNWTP
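system = rat Arfgap1 catalytic domain, aa 1-136 | technique = FP, GDP Alexa 633 tracer displaced from anti-GDP antibody, 620/688 nm | compound = one concentration, 16.5 µM, DMSO 1.26% | medium = HEPES-based buffer, pH 7.5 | timing = compound-enzyme preincubation 20 min, reaction 120 min, detection 60 min, 25 °C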
ASAP1 GAP inh = ASAP1 ArfGAP inhibition | Q9ULH1 | ASAP1-stimulated ARF1 GTP hydrolysis, GDP FP detection | inhibition, % at 16.5 µM | 360,000 compounds, 0.19% hits; in the data active = inhibition above about 25%;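 note: 0% = vehicle with enzyme and substrate and 100% = no enzyme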
Target sequence (Q9ULH1 325-724 limits assumed): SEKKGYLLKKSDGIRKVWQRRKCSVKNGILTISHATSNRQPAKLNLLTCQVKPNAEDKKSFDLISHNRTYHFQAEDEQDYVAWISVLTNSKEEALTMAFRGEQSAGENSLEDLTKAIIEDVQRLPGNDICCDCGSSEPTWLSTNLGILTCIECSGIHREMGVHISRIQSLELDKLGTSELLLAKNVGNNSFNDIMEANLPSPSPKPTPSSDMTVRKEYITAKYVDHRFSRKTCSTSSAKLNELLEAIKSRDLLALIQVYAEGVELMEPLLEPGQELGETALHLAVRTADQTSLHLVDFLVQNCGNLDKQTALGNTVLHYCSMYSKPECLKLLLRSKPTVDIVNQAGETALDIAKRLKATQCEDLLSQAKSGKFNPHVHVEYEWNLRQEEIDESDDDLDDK
sPLA2-III inh = Blocks human group III sPLA2 activity; Q9NZ20; QFRET BODIPY PC-A2 liposome hydrolysis, fluorescence; inhibition, % at 12.2 µM; 370,000 compounds, 0.56% hits;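 active = inhibition above mean plus 3 SD of compounds lying within the high and low control bounds, cut at about 19% in these data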;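 note: 0% = median of test compound wells and 100% = no enzyme DMSO wells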
PLC-beta3 inh = inhibitors of human phospholipase C beta3; 370,000 compounds, 0.18% hits; inhibition, % at 12.2 µM; Q01970; Purified PLC-beta3, fluorogenic substrate, fluorescence; AID 720704;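 note: 0% = median of compound wells on plate and 100% = full blocker control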
PLCg1 ctr = inhibits human PLC-gamma1 in PLC-beta3 counter-screen. 3,300 compounds, 3.1% hits. shares compounds with PLC-gamma1 inh. purified PLC-gamma1, fluorogenic substrate, fluorescence. inhibition, % at 12.3 µM; in the data active = inhibition above about 9.5%
PLCbeta3 conf = human PLC-beta3 inhibition, confirmation; shares compounds with PLC-gamma1 inh; purified PLC-beta3, fluorogenic substrate fluorescence; inhibition, % at 12.3 µM; 3,300 compounds, 1% hits; AID 743261
Starred values were filed as active, the others as inactive; · = no result given. Sampled rows, rich in hits. Any-hit rate of the full collection: about 1.9%. Cut-off read from the data, not from the text of the source, unless noted: active = inhibition above about 11%; inactive = the rest.

SMILES	PLC-gamma1 inh	ARFGAP1 inhibitor	ASAP1 GAP inh	sPLA2-III inh	PLC-beta3 inh	PLCg1 ctr	PLCbeta3 conf
Cc1cccc(OC[C@@H](O)CN2CCC(C(O)(c3ccccc3)c3ccccc3)CC2)c1	2	·	·	-12	2	·	·
Cc1cccc(NC(=O)N2CCCC2C(=O)Nc2ccccc2)c1 (stereo not given)	13*	4	12	9	7	-4	-4
CC(CNC(=O)c1cc(Cl)ccc1[N+](=O)[O-])NC(=O)c1cc(Cl)ccc1[N+](=O)[O-] (stereo not given)	11*	-7	-2	7	4	-3	-1
Cc1ccccc1NC(=O)N1CCCC(c2nc(-c3ccc(C(C)C)cc3)no2)C1 (stereo not given)	10*	2	-3	-3	3	-5	-2
C=CCn1cnc2c(c1=O)c1nc3ccccc3nc1n2/N=C/c1cccc(OC)c1	0	0	-5	0	2	·	·
CC(C)(C)c1ccc(-c2nnc(SCC(=O)Nc3ccc(S(=O)(=O)Nc4nccs4)cc3)n2-c2ccc(Cl)cc2)cc1	2	·	·	-73	-4	·	·
O=C(NCCc1ccccc1)C1CCN(S(=O)(=O)c2cccc3nonc23)CC1	11*	0	19	5	-39	-6	-3
COc1ccc(/C=C(/NC(=O)c2ccccc2)C(=O)NCc2ccncc2)cc1	0	7	11	6	-2	·	·
C/C(CC(=O)NC1CCCC1)=N\NC(=O)c1ccc([N+](=O)[O-])c(Cl)c1	14*	-15	-3	-3	8	-6	-3
O=C(/C=C/c1ccc([N+](=O)[O-])cc1)NC1CC2CCC1C2 (stereo not given)	14*	-6	-1	0	10	7	5
O=C(CSc1n[nH]c(-c2ccccc2)n1)Nc1ccccc1O	9.9*	2	-10	-20	-7	-6	-3
COc1ccc(OC)c(NC(=O)CCC(=O)Nc2nnc(C(C)C)s2)c1	12*	-3	-15	-4	-2	-8	-4
CCOC(=O)[C@H](CCc1ccccc1)N[C@@H](C)C(=O)N1C(C(=O)O)C[C@@H]2CCC[C@@H]21 (stereo not given in full)	10*	-7	-5	4	10	-1	-1
CC1Cc2ccccc2N1S(=O)(=O)c1ccc2c(c1)n(C)c(=O)c(=O)n2C (stereo not given)	9.6*	0	10	5	4	-1	2
CCCCCCCCN1CN2Cc3ccccc3C2CS1(=O)=O (stereo not given)	-5	·	·	-3	-4	·	·
O=C1CC(N2CCN(Cc3ccccc3)CC2)C(=O)N1c1ccccc1 (stereo not given)	11*	1	2	1	5	-9	-1
CCC(=O)c1ccc(OCC(O)CN2CCN(S(=O)(=O)N3CCCCC3)CC2)cc1 (stereo not given)	9.6*	3	12	-3	1	-5	0
COc1ccc(Cn2cc(COC(=O)Nc3ccc(F)cc3)nn2)cc1	0	·	·	-8	1	·	·
CCOC(=O)[C@]12CCCCC/C=C\1N(Cc1ccc(OC)cc1)C(=O)[C@H]2CC(=O)NCc1ccc(OC)c(OC)c1	2	·	·	-7	-2	·	·
CC(=O)Nc1ccc(NC(=S)NC(=O)c2cc3ccccc3o2)cc1	0	17	-7	11	2	·	·
COCc1cc(N2CCNC[C@@H]2C)ccc1N1CCN(Cc2ccccc2)[C@H](C)C1	-1	7	-9	1	-3	·	·
COc1cc(C(N)=O)ccc1OCc1ccccc1	7	-2	6	7	11*	-7	-2
COc1cccc(CN2C(=O)N(C(C)C)C(N(O)C(=O)NC(C)C)C2(C)C)c1OC (stereo not given)	14*	1	-3	9	15*	4	5
CCCS(=O)(=O)NC(=O)C1(C)CCN(C(=O)c2cc(C)nn2C(C)(C)C)C1 (stereo not given)	9.8*	-7	-11	-4	0	-2	0
CCOC(=O)Cc1nnc(NC(=O)CCc2ccccc2)s1	11*	7	5	-48	-4	-1	-10
SMILES	PLC-gamma1 inh	ARFGAP1 inhibitor	ASAP1 GAP inh	sPLA2-III inh	PLC-beta3 inh	PLCg1 ctr	PLCbeta3 conf
CCOc1cccc(N(C(=O)C2COc3ccccc3O2)C(C(=O)NC2CCCCC2)c2ccc(O)cc2)c1 (stereo not given)	8	10	-5	-21	11*	-3	0
COc1ccc(C[N+]2=C(N)NC3=C4CCCCC4n4c(=O)n(-c5ccccc5)c(=O)n4C3C2)c(OC)c1 (stereo not given)	-5	·	·	13	-7	·	·
CN(CCCOC(=O)c1cc2ccccc2o1)C1CN(Cc2cn(Cc3ccc([N+](=O)[O-])cc3)nn2)S(=O)(=O)C1 (stereo not given)	0	·	·	-7	4	·	·
Nn1cnnc1SCC(=O)N(C1CCCCC1)C1CCCCC1	11*	3	1	0	6	-5	-1
O=[N+]([O-])c1ccc(-c2c(O)c3ccccc3c3nc4ccccc4nc23)cc1	8	1	-3	1	11*	-2	-3
Cc1ccc(S(=O)(=O)NCCC(=O)N2CCN(C/C=C/c3ccccc3)CC2)cc1	7	-5	8	-22	-3	·	·
Cc1ccc(S(=O)(=O)N2CCCC2C(c2ccccc2O)c2cn(C)c3ccccc23)cc1 (stereo not given)	0	·	·	0	1	·	·
COC(=O)[C@]12C[C@H](CC(=O)N3CCOCC3)C(=O)N(Cc3ccco3)C1=C[C@H](C(C)(C)C)O[C@@H]2C	1	·	·	-1	2	·	·
Cn1c(SCC(=O)N2CCN(c3ccccc3)CC2)nnc1-c1ccncc1	1	-4	-16	-3	6	·	·
CS(=O)(=O)N(Cc1ccccc1)c1ccc(C(=O)NC2CCCCC2O)cc1 (stereo not given)	9.5*	16	-3	-1	4	0	-3
O=C(Nc1ccccc1)c1ccc(S(=O)(=O)NCc2ccco2)cc1	13*	9	6	-4	7	8	1
CC(C)(C)OC(=O)N1CCC[C@@H]1C(=O)N1CCC[C@@H]1C(=O)NCc1ccccc1	4	-3	5	6	3	·	·
COc1ccc2c3c([nH]c2c1)[C@]1(CCNC=O)Nc2ccccc2C1=NCC3	-9	·	·	13	-12	·	·
C/C(=N\NC(=O)c1nnn(-c2nonc2N)c1CSc1ccc(C)cc1)c1cccs1	10*	-1	-6	12	0	-11	-6
Cc1cc(C)cc(C(=O)OCCN(C)C2CN(Cc3cn(Cc4cccc(F)c4)nn3)S(=O)(=O)C2)c1 (stereo not given)	2	·	·	-1	2	·	·
CC(=O)N1c2ccc(S(=O)(=O)N3c4ccccc4CC3C)cc2CC1C (stereo not given)	2	-1	-4	-5	-7	·	·
CCC[C@H]1[C@@H](NC(=O)NCC)CC[C@@]23CCCN2C(=O)CCC[C@@H]13	2	·	·	1	6	·	·
O=S(=O)(c1cc2ccccc2s1)n1c(CN2CCOCC2)nc2ccccc21	1	·	·	7	-2	·	·
CN(C)CCN1C(=O)C(=O)/C(=C(/O)c2ccc(S(=O)(=O)N3CCOCC3)cc2)C1c1ccc(Br)cc1 (stereo not given)	11*	-1	8	-13	-4	0	2
